# Reference: ChEMBL document CHEMBL4270660, “Design, synthesis, and systematic evaluation of 4-arylpiperazine- and 4-benzylpiperidine napthyl ethers as inhibitors of monoamine neurotransmitters reuptake” (Bioorg Med Chem, 2018)
# Activity calls are given as the source filed them. The calls are words filed in the database; no cut-off is given here.
# Molecular target: T1, Sodium-dependent noradrenaline transporter (Homo sapiens, UniProt P23975)
# Assay: Inhibition of [3H]norepinephrine uptake at human NET expressed in HEK293 cells after 15 to 20 mins by microbeta scintillation counting method
# Type: cell-based
# Conditions: not given
# Method in brief: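 HEK-293 cells transfected with the human transporter (DAT or NET) were given the radiolabeled substrate, [³H]-DA for DAT or [³H]-NE for NET, at 20 nM in the assay. Uptake was measured by liquid scintillation counting. Single-concentration lines are percent reuptake inhibition at the stated concentration.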
# T1 sequence (P23975 whole entry): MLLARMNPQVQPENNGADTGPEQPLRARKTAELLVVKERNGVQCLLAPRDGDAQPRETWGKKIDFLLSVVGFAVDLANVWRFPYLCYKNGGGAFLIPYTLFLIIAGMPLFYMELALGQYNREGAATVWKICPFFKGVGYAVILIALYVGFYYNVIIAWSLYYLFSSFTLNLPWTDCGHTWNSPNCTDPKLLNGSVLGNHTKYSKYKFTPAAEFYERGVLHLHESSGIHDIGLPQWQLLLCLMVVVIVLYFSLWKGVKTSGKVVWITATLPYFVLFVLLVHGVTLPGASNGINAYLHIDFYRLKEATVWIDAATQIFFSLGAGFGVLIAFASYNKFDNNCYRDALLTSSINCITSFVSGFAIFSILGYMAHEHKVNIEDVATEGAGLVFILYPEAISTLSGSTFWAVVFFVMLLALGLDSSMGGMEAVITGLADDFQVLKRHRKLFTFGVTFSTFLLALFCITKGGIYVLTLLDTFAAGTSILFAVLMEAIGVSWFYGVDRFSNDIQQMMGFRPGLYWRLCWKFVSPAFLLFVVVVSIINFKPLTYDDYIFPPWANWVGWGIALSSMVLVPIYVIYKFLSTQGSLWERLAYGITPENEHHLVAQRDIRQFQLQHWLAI
row,SMILES,IC50 [nM]
1,c1ccc(N2CCN(CCOc3ccc4ccccc4c3)CC2)nc1,23800
2,FC(F)(F)c1ccc(N2CCN(CCCCOc3ccc4ccccc4c3)CC2)cc1,20500
3,c1ccc(CC2CCN(CCCOc3ccc4ccccc4c3)CC2)cc1,2540
4,COc1ccccc1N1CCN(CCCCOc2ccc3ccccc3c2)CC1,29700
5,Brc1ccc(N2CCN(CCCOc3ccc4ccccc4c3)CC2)cc1,2850
6,Clc1ccc(N2CCN(CCCCOc3ccc4ccccc4c3)CC2)c(Cl)c1,9740
7,COc1ccccc1N1CCN(CCCOc2ccc3ccccc3c2)CC1,1200
8,Clc1cccc(N2CCN(CCOc3ccc4ccccc4c3)CC2)c1,5830
9,Brc1ccc(N2CCN(CCCCOc3ccc4ccccc4c3)CC2)cc1,25900
10,Fc1ccc(N2CCN(CCCCOc3ccc4ccccc4c3)CC2)cc1,3710
11,Fc1ccc(N2CCN(CCOc3ccc4ccccc4c3)CC2)cc1,5130

# Molecular target: T1, Sodium-dependent noradrenaline transporter
# Assay: Inhibition of [3H]norepinephrine uptake at human NET expressed in HEK293 cells at 10 uM after 15 to 20 mins by microbeta scintillation counting method
# Type: cell-based
# Conditions: not given
# Method in brief: (§1)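 HEK-293 cells transfected with the human transporter (DAT or NET) were given the radiolabeled substrate, [³H]-DA for DAT or [³H]-NE for NET, at 20 nM in the assay. Uptake was measured by liquid scintillation counting. Reference inhibitors were venlafaxine HCl, bupropion and GBR12909. Single-concentration lines are percent reuptake inhibition at the stated concentration.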
row,SMILES,inhibition [%]
1,Clc1ccc(N2CCN(CCOc3ccc4ccccc4c3)CC2)cc1,28
2,CC(NC(C)(C)C)C(=O)c1cccc(Cl)c1 (stereo unspecified),61.5
3,c1ccc(N2CCN(CCOc3ccc4ccccc4c3)CC2)nc1,66
4,Clc1cccc(N2CCN(CCOc3ccc4ccccc4c3)CC2)c1Cl,20
5,FC(F)(F)c1ccc(N2CCN(CCOc3ccc4ccccc4c3)CC2)cc1,23.1
6,FC(F)(F)c1ccc(N2CCN(CCCCOc3ccc4ccccc4c3)CC2)cc1,68.3
7,c1ccc(N2CCN(CCCCOc3ccc4ccccc4c3)CC2)cc1,86.4
8,c1ccc(CC2CCN(CCCOc3ccc4ccccc4c3)CC2)cc1,92.2
9,Clc1cccc(N2CCN(CCCOc3ccc4ccccc4c3)CC2)c1Cl,45
10,Clc1ccc(N2CCN(CCOc3ccc4ccccc4c3)CC2)c(Cl)c1,47.3
11,COc1ccccc1N1CCN(CCCCOc2ccc3ccccc3c2)CC1,68
12,Cc1cccc(C)c1N1CCN(CCOc2ccc3ccccc3c2)CC1,74.9
13,Brc1ccc(N2CCN(CCCOc3ccc4ccccc4c3)CC2)cc1,80
14,Fc1ccc(N2CCN(CCCOc3ccc4ccccc4c3)CC2)cc1,23.3
15,Clc1cccc(N2CCN(CCCCOc3ccc4ccccc4c3)CC2)c1,63.7
16,c1cnc(N2CCN(CCCCOc3ccc4ccccc4c3)CC2)nc1,31
17,c1ccc(CC2CCN(CCCCOc3ccc4ccccc4c3)CC2)cc1,80.7
18,c1ccc(N2CCN(CCOc3ccc4ccccc4c3)CC2)cc1,28

row,SMILES,inhibition [%]
1,Clc1ccc(N2CCN(CCCCOc3ccc4ccccc4c3)CC2)c(Cl)c1,67.7
2,c1ccc(N2CCN(CCCOc3ccc4ccccc4c3)CC2)nc1,68.7
3,c1cnc(N2CCN(CCCOc3ccc4ccccc4c3)CC2)nc1,47.3
4,COc1ccccc1N1CCN(CCCOc2ccc3ccccc3c2)CC1,85.3
5,Cc1cccc(C)c1N1CCN(CCCOc2ccc3ccccc3c2)CC1,86.5
6,Cc1cccc(C)c1N1CCN(CCCCOc2ccc3ccccc3c2)CC1,74.4
7,Clc1ccc(N2CCN(CCCCOc3ccc4ccccc4c3)CC2)cc1,69.3
8,Clc1cccc(N2CCN(CCOc3ccc4ccccc4c3)CC2)c1,83.1
9,Brc1ccc(N2CCN(CCOc3ccc4ccccc4c3)CC2)cc1,52.8
10,Clc1cccc(N2CCN(CCCCOc3ccc4ccccc4c3)CC2)c1Cl,60.7
11,Brc1ccc(N2CCN(CCCCOc3ccc4ccccc4c3)CC2)cc1,66.3
12,c1ccc(N2CCN(CCCOc3ccc4ccccc4c3)CC2)cc1,79.6
13,Fc1ccc(N2CCN(CCCCOc3ccc4ccccc4c3)CC2)cc1,74.3
14,Clc1ccc(N2CCN(CCCOc3ccc4ccccc4c3)CC2)cc1,25.7
15,COc1ccccc1N1CCN(CCOc2ccc3ccccc3c2)CC1,21
16,Fc1ccc(N2CCN(CCOc3ccc4ccccc4c3)CC2)cc1,80.8
17,c1ccc(N2CCN(CCCCOc3ccc4ccccc4c3)CC2)nc1,59

# Molecular target: T1, Sodium-dependent noradrenaline transporter
# Conditions: HEK293, 1 uM
row,SMILES,inhibition [%]
1,COc1ccc(C(CN(C)C)C2(O)CCCCC2)cc1 (stereo unspecified),52.6

# Molecular target: T2, Sodium-dependent serotonin transporter (Homo sapiens, UniProt P31645)
# Assay: Inhibition of [3H]serotonin uptake at SERT (unknown origin)
# Conditions: not given
# Method in brief: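 Human serotonin transporter (hSERT) expressed by transfection in HEK-293 cells. [³H]-5-HT at 20 nM, with uptake radioactivity counted by liquid scintillation. Percent reuptake inhibition measured at 1 µM and 10 µM, plus IC50 determination.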
# Target sequence in this assay (P31645 whole entry): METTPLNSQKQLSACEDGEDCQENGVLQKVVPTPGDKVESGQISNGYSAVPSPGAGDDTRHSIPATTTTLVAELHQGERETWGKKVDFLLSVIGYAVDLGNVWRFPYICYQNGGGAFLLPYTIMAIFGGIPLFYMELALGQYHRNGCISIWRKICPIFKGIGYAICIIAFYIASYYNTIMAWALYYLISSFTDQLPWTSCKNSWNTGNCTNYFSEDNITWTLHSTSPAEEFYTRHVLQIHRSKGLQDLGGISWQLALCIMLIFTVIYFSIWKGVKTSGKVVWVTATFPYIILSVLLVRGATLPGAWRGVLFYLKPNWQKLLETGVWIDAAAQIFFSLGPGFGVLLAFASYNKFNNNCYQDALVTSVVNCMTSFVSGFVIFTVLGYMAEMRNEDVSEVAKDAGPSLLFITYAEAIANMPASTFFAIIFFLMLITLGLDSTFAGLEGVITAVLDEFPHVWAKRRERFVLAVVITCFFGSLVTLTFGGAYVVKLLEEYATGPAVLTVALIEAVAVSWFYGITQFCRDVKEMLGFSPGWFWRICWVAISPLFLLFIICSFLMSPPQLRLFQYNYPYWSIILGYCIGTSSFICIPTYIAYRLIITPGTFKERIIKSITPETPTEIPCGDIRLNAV
row,SMILES,IC50 [nM]
1,O=C(NCCCN1CCC(Cc2ccccc2)CC1)c1ccc2ccccc2c1,100
2,c1ccc(C2CCN(CCCn3nnnc3C(c3ccccc3)c3ccccc3)CC2)cc1,> 10000

# Molecular target: T3, Sodium-dependent dopamine transporter (Homo sapiens, UniProt Q01959)
# Assay: Inhibition of [3H]dopamine uptake at DAT (unknown origin)
# Conditions: not given
# Method in brief: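 HEK-293 cells transfected with human dopamine transporter (hDAT). Uptake of [³H]-DA at 20 nM, measured by liquid scintillation counting. Test compounds screened as % reuptake inhibition at 1 µM and 10 µM, and IC50 values determined.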
# T3 sequence (Q01959 whole entry): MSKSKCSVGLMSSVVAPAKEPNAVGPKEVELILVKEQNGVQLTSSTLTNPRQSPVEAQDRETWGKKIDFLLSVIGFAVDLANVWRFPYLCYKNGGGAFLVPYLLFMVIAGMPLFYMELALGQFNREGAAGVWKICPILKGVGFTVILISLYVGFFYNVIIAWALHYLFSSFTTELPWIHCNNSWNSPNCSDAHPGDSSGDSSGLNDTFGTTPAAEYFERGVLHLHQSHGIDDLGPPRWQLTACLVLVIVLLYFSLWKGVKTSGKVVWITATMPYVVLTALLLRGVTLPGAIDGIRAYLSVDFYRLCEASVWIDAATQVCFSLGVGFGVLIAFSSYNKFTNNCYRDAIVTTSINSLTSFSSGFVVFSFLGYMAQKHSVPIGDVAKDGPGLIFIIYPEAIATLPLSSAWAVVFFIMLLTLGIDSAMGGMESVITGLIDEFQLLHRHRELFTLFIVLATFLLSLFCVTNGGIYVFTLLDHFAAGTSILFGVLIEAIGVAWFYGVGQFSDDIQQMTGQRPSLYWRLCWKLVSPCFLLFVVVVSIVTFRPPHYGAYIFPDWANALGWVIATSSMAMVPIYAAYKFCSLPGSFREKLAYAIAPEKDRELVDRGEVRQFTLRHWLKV
row,SMILES,IC50 [nM]
1,O=C(NCCCN1CCC(Cc2ccccc2)CC1)c1ccc2ccccc2c1,> 10000
2,c1ccc(C2CCN(CCCn3nnnc3C(c3ccccc3)c3ccccc3)CC2)cc1,90

# Molecular target: T2, Sodium-dependent serotonin transporter
# Conditions: HEK293, at 1 µM
# Target sequence in this assay (P31645 whole entry, looked up): as the sequence (P31645 whole entry) above
row,SMILES,inhibition [%]
1,c1ccc(CC2CCN(CCOc3ccc4ccccc4c3)CC2)cc1,12.1
2,Clc1ccc(N2CCN(CCOc3ccc4ccccc4c3)CC2)cc1,20.1
3,c1ccc(N2CCN(CCOc3ccc4ccccc4c3)CC2)nc1,54
4,Clc1cccc(N2CCN(CCOc3ccc4ccccc4c3)CC2)c1Cl,26.7
5,FC(F)(F)c1ccc(N2CCN(CCOc3ccc4ccccc4c3)CC2)cc1,8.2
6,FC(F)(F)c1ccc(N2CCN(CCCCOc3ccc4ccccc4c3)CC2)cc1,59.2
7,c1ccc(N2CCN(CCCCOc3ccc4ccccc4c3)CC2)cc1,41.2
8,c1ccc(CC2CCN(CCCOc3ccc4ccccc4c3)CC2)cc1,51
9,Clc1cccc(N2CCN(CCCOc3ccc4ccccc4c3)CC2)c1Cl,37.5
10,Clc1ccc(N2CCN(CCOc3ccc4ccccc4c3)CC2)c(Cl)c1,61.4
11,c1cnc(N2CCN(CCOc3ccc4ccccc4c3)CC2)nc1,57
12,COc1ccccc1N1CCN(CCCCOc2ccc3ccccc3c2)CC1,51.3
13,Cc1cccc(C)c1N1CCN(CCOc2ccc3ccccc3c2)CC1,24.6
14,Brc1ccc(N2CCN(CCCOc3ccc4ccccc4c3)CC2)cc1,54.9
15,Fc1ccc(N2CCN(CCCOc3ccc4ccccc4c3)CC2)cc1,45.4
16,Clc1cccc(N2CCN(CCCCOc3ccc4ccccc4c3)CC2)c1,27.5
17,c1cnc(N2CCN(CCCCOc3ccc4ccccc4c3)CC2)nc1,32
18,c1ccc(CC2CCN(CCCCOc3ccc4ccccc4c3)CC2)cc1,31.9

row,SMILES,inhibition [%]
1,c1ccc(N2CCN(CCOc3ccc4ccccc4c3)CC2)cc1,7.2
2,Clc1ccc(N2CCN(CCCCOc3ccc4ccccc4c3)CC2)c(Cl)c1,51
3,c1ccc(N2CCN(CCCOc3ccc4ccccc4c3)CC2)nc1,46.2
4,c1cnc(N2CCN(CCCOc3ccc4ccccc4c3)CC2)nc1,23.8
5,COc1ccccc1N1CCN(CCCOc2ccc3ccccc3c2)CC1,56.4
6,Cc1cccc(C)c1N1CCN(CCCOc2ccc3ccccc3c2)CC1,35.1
7,Cc1cccc(C)c1N1CCN(CCCCOc2ccc3ccccc3c2)CC1,38.3
8,Clc1ccc(N2CCN(CCCCOc3ccc4ccccc4c3)CC2)cc1,49
9,Clc1cccc(N2CCN(CCOc3ccc4ccccc4c3)CC2)c1,85.3
10,Brc1ccc(N2CCN(CCOc3ccc4ccccc4c3)CC2)cc1,9
11,Clc1cccc(N2CCN(CCCCOc3ccc4ccccc4c3)CC2)c1Cl,36.8
12,Brc1ccc(N2CCN(CCCCOc3ccc4ccccc4c3)CC2)cc1,66.3
13,c1ccc(N2CCN(CCCOc3ccc4ccccc4c3)CC2)cc1,27
14,Fc1ccc(N2CCN(CCCCOc3ccc4ccccc4c3)CC2)cc1,71
15,Clc1ccc(N2CCN(CCCOc3ccc4ccccc4c3)CC2)cc1,28.4
16,COc1ccccc1N1CCN(CCOc2ccc3ccccc3c2)CC1,48.7
17,Fc1ccc(N2CCN(CCOc3ccc4ccccc4c3)CC2)cc1,60.5
18,c1ccc(N2CCN(CCCCOc3ccc4ccccc4c3)CC2)nc1,45.3

# Molecular target: T2, Sodium-dependent serotonin transporter
# Assay: Inhibition of [3H]serotonin uptake at human SERT expressed in HEK293 cells after 15 to 20 mins by microbeta scintillation counting method
# Type: cell-based
# Conditions: not given
# Target sequence in this assay (P31645 whole entry): as above
row,SMILES,IC50 [nM]
1,c1ccc(N2CCN(CCOc3ccc4ccccc4c3)CC2)nc1,1080
2,FC(F)(F)c1ccc(N2CCN(CCCCOc3ccc4ccccc4c3)CC2)cc1,680
3,c1ccc(CC2CCN(CCCOc3ccc4ccccc4c3)CC2)cc1,990
4,Fc1ccc(C(OCCN2CCN(c3ccccn3)CC2)c2ccc(F)cc2)cc1,570
5,COc1ccccc1N1CCN(CCCCOc2ccc3ccccc3c2)CC1,5160
6,Brc1ccc(N2CCN(CCCOc3ccc4ccccc4c3)CC2)cc1,830
7,Clc1ccc(N2CCN(CCCCOc3ccc4ccccc4c3)CC2)c(Cl)c1,4320
8,COc1ccccc1N1CCN(CCCOc2ccc3ccccc3c2)CC1,1040
9,Fc1cccc(F)c1N1CCN(CCCn2nnnc2C(c2ccccc2)c2ccccc2)CC1,> 10000
10,Clc1cccc(N2CCN(CCOc3ccc4ccccc4c3)CC2)c1,1860
11,Brc1ccc(N2CCN(CCCCOc3ccc4ccccc4c3)CC2)cc1,10700
12,Fc1ccc(N2CCN(CCCCOc3ccc4ccccc4c3)CC2)cc1,3150
13,Fc1ccc(N2CCN(CCOc3ccc4ccccc4c3)CC2)cc1,2800

# Molecular target: T1, Sodium-dependent noradrenaline transporter
# Assay: Inhibition of [3H]norepinephrine uptake at NET (unknown origin)
# Conditions: not given
# Method in brief: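 HEK-293 cells transfected with human norepinephrine transporter (hNET). [³H]-NE at 20 nM as substrate, with uptake read by liquid scintillation counting. Reuptake inhibition recorded at 1 µM and 10 µM test compound, and IC50 derived.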
row,SMILES,IC50 [nM]
1,c1ccc(C2CCN(CCCn3nnnc3C(c3ccccc3)c3ccccc3)CC2)cc1,510

# Molecular target: T3, Sodium-dependent dopamine transporter
# Assay: Inhibition of [3H]dopamine uptake at human DAT expressed in HEK293 cells at 1 uM after 15 to 20 mins by microbeta scintillation counting method
# Type: cell-based
# Conditions: not given
# Method in brief: as §1
row,SMILES,inhibition
1,c1ccc(CC2CCN(CCOc3ccc4ccccc4c3)CC2)cc1,inactive
2,Clc1ccc(N2CCN(CCOc3ccc4ccccc4c3)CC2)cc1,2%
3,CC(NC(C)(C)C)C(=O)c1cccc(Cl)c1 (stereo unspecified),78.3%
4,c1ccc(N2CCN(CCOc3ccc4ccccc4c3)CC2)nc1,inactive
5,Clc1cccc(N2CCN(CCOc3ccc4ccccc4c3)CC2)c1Cl,inactive
6,FC(F)(F)c1ccc(N2CCN(CCOc3ccc4ccccc4c3)CC2)cc1,31.3%
7,Clc1ccc(N2CCN(CCOc3ccc4ccccc4c3)CC2)c(Cl)c1,48.5%
8,c1cnc(N2CCN(CCOc3ccc4ccccc4c3)CC2)nc1,inactive
9,Cc1cccc(C)c1N1CCN(CCOc2ccc3ccccc3c2)CC1,19%
10,c1ccc(N2CCN(CCOc3ccc4ccccc4c3)CC2)cc1,9%
11,Clc1cccc(N2CCN(CCOc3ccc4ccccc4c3)CC2)c1,inactive
12,Brc1ccc(N2CCN(CCOc3ccc4ccccc4c3)CC2)cc1,19%
13,COc1ccccc1N1CCN(CCOc2ccc3ccccc3c2)CC1,19%
14,Fc1ccc(N2CCN(CCOc3ccc4ccccc4c3)CC2)cc1,35.6%

# Molecular target: T3, Sodium-dependent dopamine transporter
# Assay: Inhibition of [3H]dopamine uptake at human DAT expressed in HEK293 cells after 15 to 20 mins by microbeta scintillation counting method
# Type: cell-based
# Conditions: not given
# Method in brief: as §1
row,SMILES,IC50 [nM]
1,O=C(NCCCN1CCN(c2cccc(Cl)c2Cl)CC1)c1ccc2ccccc2c1,> 10000
